The subject of data set [1] is tumor. As to conditions: ref [23],[24]; cited from earlier work.
Data set [2] deals with human centrin 2 (Hscen2). As to conditions: 30 °C, pH 6.5; compared to Crcen-MLT and CaM-MLT; ref [16]; cited from earlier work.
A short description of data set [3]: FT-IR / 2D IR correlation spectroscopy, thermal dependence. The format is physicochemical. As to conditions: ^13C-Crcen-MLT complex.
In data set [4] the target is T1, Crcen (Chlamydomonas reinhardtii centrin) (Chlamydomonas reinhardtii, UniProt P05434). The data set is described as follows: X-ray crystal structure of Crcen-MLT complex. Conditions: PDB 3QRX, 2.30 Å, 4 Ca^2+ ions, Crcen-MLT 1:1.5 molar ratio. The format is binding.
For data set [5], the target named is T1, Crcen (Chlamydomonas reinhardtii centrin). The data set is described as follows: Isothermal titration calorimetry of Crcen-MLT interaction. The format is binding. Conditions: ITC, pH 7.4, 25 °C. In short, it runs like this: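 Unlabeled recombinant centrin was expressed in E. coli, purified, and quantified by ε280 = 1,490 M⁻¹ cm⁻¹. The acetylated, amidated test peptide was dialysed against 0.1 N HCl to remove TFA, then against buffer. 120 μM peptide was injected sequentially into 10 μM centrin in 50 mM Hepes, 150 mM NaCl, 4 mM CaCl₂, 4 mM MgCl₂, pH 7.4, 25 °C. Data were fitted to a one-site binding model.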
Background: Isothermal titration calorimetry measures the heat released or taken up as one component is titrated into another.

Data set [6] has as its system calmodulin (CaM). As to conditions: literature statement; cited from earlier work.
Data set [7] relates to CaM (calmodulin). Conditions: cited from earlier work.
The subject of data set [8] is human centrin 3. As to conditions: compared to Hscen2-MLT (Kd 62.5 nM); ref [16],[25]; cited from earlier work.
For data set [9] the following is noted: ref [12]; cited from earlier work.
The conditions of data set [10]: holo-Crcen; ref [11]; cited from earlier work.
For data set [11], the target named is Chlamydomonas reinhardtii centrin (Chlamydomonas reinhardtii) (UniProt P05434). The data set is described as follows: ITC.
Data set [12] concerns the target melittin (Apis mellifera) (UniProt P01501). As to conditions: cited from earlier work.

Entries after “also recorded” stand apart in the source; their conditions may differ.

Melittin (Ac-…-NH2) (peptide), sequence (P01501 44-69): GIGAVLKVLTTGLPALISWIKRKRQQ
Chlamydomonas reinhardtii centrin (Chlamydomonas reinhardtii), sequence (P05434 whole entry): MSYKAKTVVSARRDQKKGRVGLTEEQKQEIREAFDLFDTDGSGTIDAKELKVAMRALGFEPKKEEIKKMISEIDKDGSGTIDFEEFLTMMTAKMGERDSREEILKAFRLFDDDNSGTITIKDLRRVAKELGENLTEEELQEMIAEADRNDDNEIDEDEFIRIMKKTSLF
T1 sequence (P05434 2-169): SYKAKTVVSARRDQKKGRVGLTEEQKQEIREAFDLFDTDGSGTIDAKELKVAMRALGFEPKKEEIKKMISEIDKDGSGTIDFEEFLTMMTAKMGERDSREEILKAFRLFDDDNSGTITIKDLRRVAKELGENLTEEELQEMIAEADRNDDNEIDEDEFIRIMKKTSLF
human centrin 2, sequence (P41208 2-172): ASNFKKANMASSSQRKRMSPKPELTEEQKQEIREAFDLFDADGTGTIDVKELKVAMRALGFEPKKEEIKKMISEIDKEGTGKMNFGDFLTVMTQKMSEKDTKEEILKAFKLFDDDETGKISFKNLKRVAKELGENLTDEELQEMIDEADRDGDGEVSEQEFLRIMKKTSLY
melittin (Apis mellifera), sequence (P01501 44-70): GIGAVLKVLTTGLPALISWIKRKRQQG

The Kd is the constant that tells how readily two partners part at equilibrium. Take `CC[C@H](C)[C@H](NC(=O)CNC(C)=O)C(=O)NCC(=O)N[C@@H](C)C(=O)N[C@H](C(=O)N[C@@H](CC(C)C)C(=O)N[C@@H](CCCCN)C(=O)N[C@H](C(=O)N[C@@H](CC(C)C)C(=O)N[C@H](C(=O)N[C@H](C(=O)NCC(=O)N[C@@H](CC(C)C)C(=O)N1CCC[C@H]1C(=O)N[C@@H](C)C(=O)N[C@@H](CC(C)C)C(=O)N[C@H](C(=O)N[C@@H](CO)C(=O)N[C@@H](Cc1c[nH]c2ccccc12)C(=O)N[C@H](C(=O)N[C@@H](CCCCN)C(=O)N[C@@H](CCCNC(=N)N)C(=O)N[C@@H](CCCCN)C(=O)N[C@@H](CCCNC(=N)N)C(=O)N[C@@H](CCC(N)=O)C(=O)N[C@@H](CCC(N)=O)C(N)=O)[C@@H](C)CC)[C@@H](C)CC)[C@@H](C)O)[C@@H](C)O)C(C)C)C(C)C` [MLT]: in [1], the cytotoxicity entry is on record as “cytotoxicity” and the “effect on tumor growth” value is reported as “inhibitory effect on tumor growth”. Besides, the “enthalpy change, Hscen2-MLT” value in data set [2] was “much more favorable for binding”. Also, the “conformational change of MLT in the complex” value in data set [3] was “increased helicity”. In addition, the “binding site in crystal structure” value in [4] is “interacts with the C-terminal domain of Crcen; also recorded: limits its interaction to the C-terminal domain of centrin”. In [5], the “thermodynamic driving force of complex formation” value was “driven by entropy; also recorded: driven entropically”, the ΔG is -46.4 kJ/mol and the ΔS was 28.0 cal/mol∙K. The “n (binding stoichiometry)” value in [5] (one-site binding model) is on record as 1.38 ± 0.01. In data set [5] (exothermic), this molecule yielded a ΔHb of -11.4 ± 0.29 kJ/mol. Also, the “inhibition of calmodulin (CaM) activity” value in [6] is recorded as “potent inhibitor”. In addition, the “thermodynamic driving force of complex formation, CaM” value in data set [7] (BtCaM, 25 °C, pH 7.0, ref [14]) was “driven by entropy”. In addition, the “dissociation constant (Kd), holo-CaM” value in [7] (holo-CaM-MLT, 1:1 molar ratio, ref [14],[15],[17]) is “low nanomolar range”. Further, the Kd in [7] (read-out: Kd, apo-CaM, ref [17],[18]) is approximately 10 µM. The “affinity, human centrin 3-MLT, fold higher than Hscen2-MLT” value in data set [8] is 2–3 fold.

As to “Crcen: Chlamydomonas reinhardtii centrin (Swiss Protein Database accession number P05434), EF-hand calcium binding protein”, the “shift of amide I’ peak maximum with temperature, unlabeled Crcen” value in data set [9] is 2.5 cm⁻¹. In data set [10], the “Tm (transition temperature)” value is 112.1 °C.

For orientation: stoichiometry N means the number of molecules, sites or subunits per partner or assembly. For the molecule Melittin (Ac-…-NH2) (peptide), in data set [11], the Kd came to 0.00741 µM, the dH was -11.4 kJ/mol and the stoichiometry N was determined as 1.38.

With human centrin 2 (from UniProt P41208), the Kd in [12] was 0.0625 µM.

The record behind these values is publication PMC3204214 (Proteins, 2011).
